From ChEMBL document CHEMBL1828578, “Antimalarial activities of new guanidylimidazole and guanidylimidazoline derivatives” (J Med Chem, 2011) come the findings set out here.

Data set [1] deals with Plasmodium cynomolgi. The data set is described as follows: Antimalarial activity against sporozoites stage of Plasmodium cynomolgi infected in Rhesus monkey assessed as delay in patency at 0.316 mg/kg/day, po administered one day before infection, on day of infection and one day post infection. It is filed as functional. In short, it runs like this: (§1)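 Causal prophylaxis test in Rhesus monkeys inoculated with P. cynomolgi sporozoites, two monkeys per group. Drug was given orally on days −1, 0 and +1 relative to inoculation. Patency was the first day parasites were detected in blood smears, and the delay was counted against vehicle-treated controls.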

Data set [2] concerns Plasmodium falciparum. The data set is described as follows: Antimalarial activity against sporozoites stage of Plasmodium falciparum D6 after 3 days by microdilution technique. Type of data set: functional, organism-based. The conditions noted are these: D6, 72 h, in the assay text read “blood stage” for “sporozoites stage”. In short, it runs like this: (§2)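 P. falciparum clones were tested in vitro using a modified semiautomated microdilution technique.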
(In general: In broth dilution the organism is exposed to a series of concentrations in liquid medium.)

Data set [3] relates to Plasmodium cynomolgi. The data set is described as follows: Antimalarial activity against sporozoites stage of Plasmodium cynomolgi infected in Rhesus monkey assessed as delay in patency at 50 mg/kg/day, po administered one day before infection, on day of infection and one day post infection. Type of data set: functional. In short, it runs like this: as §1
A short description of data set [4]: Metabolic stability of the compound in human liver microsomes assessed as half life at 1 uM by LC-MS analysis. Type of data set: ADME, Microsome. The procedure, abridged: (§3)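 Compound at 1 μM final (from 10 or 20 mM DMSO stocks) was incubated with 0.5 mg/mL pooled human or mouse liver microsomes. The mix held 1.3 mM NADP and 3.3 mM MgCl₂ in 0.1 M PBS pH 7.4, and the reaction was started with 1 U/mL G6PD. Incubation was at 37 °C with shaking, and samples were quenched with cold acetonitrile at 0, 10, 20, 30 and 60 min.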
A general note: Liver microsomes are vesicles of endoplasmic reticulum, rich in cytochrome P450 enzymes.

Data set [5] in a line: Metabolic stability of the compound in mouse liver microsomes assessed as half life at 1 uM by LC-MS analysis. It is filed as ADME, Microsome. The procedure, abridged:
as §3

The nature of data set [6]: Metabolic stability of the compound in rhesus monkey microsomes assessed as half life at 1 uM by LC-MS analysis. Type of data set: ADME, Macaca mulatta, Microsome.
Data set [7] has as its system Plasmodium falciparum. The data set is described as follows: Antimalarial activity against […] of Plasmodium falciparum TM91C235 after for 3 days by microdilution technique. The settings on record: TM91C235, 72 h. It is filed as functional, organism-based. In short, it runs like this: as §2
The test system of data set [8] is Plasmodium falciparum. The data set is described as follows: Antimalarial activity against […] of Plasmodium falciparum W2 after for 3 days by microdilution technique. Type of data set: functional, organism-based. The settings on record: W2, 72 h. The procedure, abridged:
as §2

Data set [9] has as its system Plasmodium cynomolgi. As to the kind of experiment: Antimalarial activity against sporozoites stage of Plasmodium cynomolgi infected in Rhesus monkey assessed as delay in patency at 1.78 mg/kg/day, po administered one day before infection, on day of infection and one day post infection. Type of data set: functional. The procedure, abridged: as §1

Converted amounts (≈) assume the structure as drawn.

As to `COc1cc(C)c2c(Oc3cccc(C(F)(F)F)c3)c(OC)cc(NC(C)CCCN)c2n1` (centres undefined) [TAFENOQUINE], the Time in data set [1] worked out at 2 days.
Usually IC50 stands for the concentration that gives 50% inhibition. Usually half-life stands for how long it takes for the measured level to halve. With `CC(C)N/C(=N\c1nccn1C(C)C)Nc1ccc(Cl)c(Cl)c1`, the IC50 in [2] came out at 2.6 µg/mL (≈ 7.34 µM); in data set [7], 2.4 µg/mL (≈ 6.77 µM); in [8] it was 0.8 µg/mL (≈ 2.26 µM). Besides, the Time in data set [3] turned out to be 9 days. Besides, the results for the half-life at 1 µM in data set [4], in data set [5] and in data set [6] were 22.5 min, 5.9 min and 7.8 min, respectively.
`COc1cc(NC(C)CCCN)c2ncccc2c1` (centres undefined) [PRIMAQUINE]: the Time in data set [9] stood at 5 days.
